What all share (type): functional
The test system of experiment [1] is Plasmodium berghei. The experiment is described as follows: Antimalarial activity in Plasmodium berghei infected mice (Mus musculus) after subcutaneous 160 mg/kg dose. The gist of the method:
(§1)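 Normal drug-sensitive P. berghei strain in mice. Compound dissolved or suspended in sesame or peanut oil, given parenterally as a single subcutaneous dose 72 h postinfection.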

Experiment [2] concerns Plasmodium berghei. The experiment is described as follows: Antimalarial activity in Plasmodium berghei infected mice (Mus musculus) after subcutaneous 640 mg/kg dose. An outline of the steps: as §1
For experiment [3], the system named is Plasmodium berghei. The experiment is described as follows: Antimalarial activity in Plasmodium berghei infected mice (Mus musculus) after 20 mg/kg subcutaneous dose. The gist of the method:
(§2)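 […] in mice infected with a normal drug-sensitive P. berghei strain. Compound dissolved or suspended in sesame or peanut oil, given as a single subcutaneous dose 72 h postinfection.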

For experiment [4], the system named is Plasmodium berghei. The experiment is described as follows: (§3) Antimalarial activity in Plasmodium berghei infected mice (Mus musculus) after 80 mg/kg subcutaneous dose. An outline of the steps:
as §2

Experiment [5] concerns Plasmodium berghei. The experiment is described as follows: Antimalarial activity Plasmodium berghei infected mice (Mus musculus) after 640 mg/kg subcutaneous dose. The gist of the method: as §2
Experiment [6] concerns Plasmodium berghei. As to the kind of experiment: Antimalarial activity in Plasmodium berghei infected mice (Mus musculus) after 40 mg/kg subcutaneous dose. An outline of the steps:
as §2

The test system of experiment [7] is Plasmodium berghei. As to the kind of experiment: Antimalarial activity in Plasmodium berghei infected mice (Mus musculus) after 160 mg/kg subcutaneous dose. An outline of the steps:
as §2

Experiment [8] relates to Plasmodium berghei. As to the kind of experiment: Antimalarial activity in Plasmodium berghei infected mice (Mus musculus) after subcutaneous 320 mg/kg dose. The gist of the method:
as §1

Experiment [9] concerns Plasmodium berghei. Described as §3. The gist of the method:
as §1
This is another data set of the same source.

Several values for one entry are separate records, joined by “and”; a condition that tells them apart may be missing. Equal entries are not always repeated.

On to `O=C1CC(c2ccccc2Cl)Cc2nc3ccc(Cl)cc3c(O)c21` (stereo not drawn), for which the “No. of cured mice” value in experiment [1] and in [2] was 1 each time. The “Delta mean survival time” value came out at 1.5 in experiment [3]; 5.5 in [4]; 9.6 in experiment [5]; 2.7 in [6]; 0.4 in experiment [7].

In the case of `O=C1CC(c2ccc(C(F)(F)F)cc2)Cc2nc3ccc([N+](=O)[O-])cc3c(O)c21` (stereo not drawn), the “No. of cured mice” value in [2] came out at 1. In addition, the “Delta mean survival time” value in experiment [3] was 0.7; in experiment [5], 6.9; in experiment [6], 4.1; in [7], 2.8.

Turning to `CN(C)CCC/N=C1\CC(c2ccc(C3CCCCC3)cc2)Cc2nc3ccc(Cl)cc3c(O)c21` (stereo not drawn), the “No. of cured mice” value is 2 in experiment [1], 3 in experiment [2] and 5 in [8]. Moreover, the “Delta mean survival time” value in experiment [3] is on record as 2.8; in experiment [4], 7.2; in experiment [5], 9.6; in experiment [6], 7; in [7], 10.3.

Consider `O=C1CC(c2ccccc2Cl)Cc2c1c(=O)c1cc(Cl)ccc1n2O` (stereo not drawn), for which the “No. of cured mice” value in experiment [1] is reported as 1; in [2] it was 4. In addition, the “Delta mean survival time” value in experiment [3] was 1.7; in [5], 9; in experiment [6] it was 4.6; in experiment [7] it was 4.5.

On to `Cc1ccc(C2CC(=O)c3c(n(O)c4ccc(Cl)cc4c3=O)C2)cc1` (stereo not drawn), for which the “Delta mean survival time” value in experiment [3] is on record as 0.8; in [4] it was 2.8; in experiment [5], 6.9; in experiment [6], 0.6; in experiment [7], 3.1.

In the case of `O=C1c2c(nc3ccc(Cl)cc3c2O)CCC1c1ccccc1` (stereo not drawn), the “Delta mean survival time” value is listed as 0 in experiment [4], 0 in experiment [5], 0.2 in experiment [6] and 0 in experiment [7].

For the compound `CC1C(=O)c2c(nc3ccc(Cl)cc3c2O)CC1c1ccc(C(F)(F)F)cc1` (stereo not drawn), the figures for the “No. of cured mice” value in experiment [1], in experiment [2] and in experiment [8] were 2, 4 and 5, respectively. Besides, the “Delta mean survival time” value is on record as 3.9 in experiment [3]; 7.5 in [4]; 8.8 in [5]; 5.7 in [6]; 12.8 in experiment [7].

`COc1ccccc1C1C/C(=N\CCCN(C)C)c2c(nc3ccc(Cl)cc3c2O)C1` (stereo not drawn): the “No. of cured mice” value in experiment [2] is given as 2. The entries for the “Delta mean survival time” value in [5], in [6] and in experiment [7] were 6.4, 1.7 and 6.7, respectively.

On to `COc1ccc(C2C/C(=N\CCCN(C)C)c3c(nc4ccc(Cl)cc4c3O)C2)cc1` (stereo not drawn), for which, in experiment [2], the “No. of cured mice” value amounted to 1. The figures for the “Delta mean survival time” value in experiment [5], in experiment [6] and in experiment [7] were 11.2, 0.5 and 4.5, respectively.

In the case of `O=C1CC(c2ccc(C(F)(F)F)cc2)Cc2nc3ccc(I)cc3c(O)c21` (stereo not drawn), the results for the “Delta mean survival time” value in experiment [5], in experiment [6] and in experiment [7] were 0.4, 0.2 and 0.4, respectively.

In the case of `O=C1CC(c2ccc([N+](=O)[O-])cc2)Cc2nc3ccc(Cl)cc3c(O)c21` (stereo not drawn), the “No. of cured mice” value in [2] stood at 2. The “Delta mean survival time” value in experiment [5] is 13.3; in experiment [6], 0.8; in experiment [7] it was 4.6.

For `Cc1ccc(C2CC(=O)c3c(nc4ccc(Cl)cc4c3O)C2)cc1` (stereo not drawn), the “No. of cured mice” value in [1] and in [2] was 2 in each case. Moreover, the entries for the “Delta mean survival time” value in experiment [5], in experiment [6] and in [7] were 11.7, 3.9 and 8.7, respectively.

`CC(C)C1CC(=O)c2c(n(C)c3ccccc3c2=O)C1` (stereo not drawn): the “Delta mean survival time” value in experiment [5] was 0.5; in [6], -0.2; in experiment [7] it was 0.2.

With `Cn1c2c(c(=O)c3cc(Cl)ccc31)C(=O)CC(c1ccc(Cl)c(Cl)c1)C2` (stereo not drawn), the results for the “Delta mean survival time” value in [5], in [6] and in [7] were 0.2, 0 and 0.6, respectively.

For `O=C1CC(c2ccccc2C(F)(F)F)Cc2c1c(=O)c1cc(Cl)ccc1n2O` (stereo not drawn), the “Delta mean survival time” value was determined as 0.6 in experiment [3], 8.3 in [5], 2.7 in experiment [6] and 4.5 in experiment [7].

Turning to `CN(C)CCC/N=C1\CC(c2ccccc2C(F)(F)F)Cc2c1c(=O)c1cc(Cl)ccc1n2O` (stereo not drawn), the “No. of cured mice” value stood at 4 in experiment [1], 5 in experiment [2], 1 in experiment [9] and 5 in experiment [8]. In addition, the “Delta mean survival time” value was 7.5 in [4], 5.8 in [6] and 8 in experiment [7].

Take `O=C1CC2(CCCCC2)Cc2nc3ccc(Cl)cc3c(O)c21`: the entries for the “Delta mean survival time” value in experiment [5], in [6] and in experiment [7] were 0.2, 0.6 and 0, respectively.

Consider `COc1ccc(C2CC(=O)c3c(nc4ccc(Cl)cc4c3O)C2)cc1` (stereo not drawn), for which the “Delta mean survival time” value was -0.1 in experiment [5], -0.1 in [6] and 0.1 in experiment [7].

Turning to `O=C1CC(c2ccc(C(F)(F)F)cc2)Cc2c1c(=O)c1c(Cl)c(Cl)ccc1n2O` (stereo not drawn), the “No. of cured mice” value in [1] is reported as 2; in [2], 2; in experiment [8], 3. The “Delta mean survival time” value was 4.5 in experiment [3]; 7.8 in experiment [4]; 9.8 and 7 in [5] (640 mg/kg); 7 in [6]; 7 in experiment [7].

In the case of `O=C1CC2(CCCCC2)Cc2c1c(=O)c1cc(Cl)ccc1n2O`, the “Delta mean survival time” value in experiment [5] came out at 0; in experiment [6] it was 0; in experiment [7] it was 0.2.

In the case of `O=C1CC(c2ccc(C(F)(F)F)cc2)Cc2nc3c(Cl)cc(Cl)cc3c(O)c21` (stereo not drawn), the “Delta mean survival time” value in [5] is listed as 0; in experiment [6], -0.2; in experiment [7] it was 0.4.

For `O=C1CC(c2ccc(Cl)cc2Cl)Cc2nc3cc(Cl)ccc3c(O)c21` (stereo not drawn), the “Delta mean survival time” value was 1.3 in experiment [5], -0.1 in experiment [6] and 0.1 in [7].

With `CN(C)CCC/N=C1\CC(c2ccc(C(F)(F)F)cc2)Cc2nc3c(Br)cc(Br)cc3c(O)c21` (stereo not drawn), the “Delta mean survival time” value in [5] is 0.4; in [6] it was 0.2; in [7] it was 0.2.

On to `O=C1CC(c2ccc(C(F)(F)F)cc2)Cc2nc3c(Br)cc(Br)cc3c(O)c21` (stereo not drawn), for which the “Delta mean survival time” value in experiment [5] worked out at 0; in experiment [6], 0.6; in [7], 0.2.

With `COc1cc(C2C/C(=N\CCCN3CCCC3)c3c(n(O)c4ccc(Cl)cc4c3=O)C2)cc(OC)c1OC` (stereo not drawn), the “Delta mean survival time” value in experiment [5] was 6.4; in experiment [6] it was 0.2; in experiment [7], 0.6.

As for `O=C1c2c(nc3ccc(Cl)cc3c2O)CC(c2ccc(Cl)c(Cl)c2)C1c1ccccc1` (stereo not drawn), the figures for the “Delta mean survival time” value in [5], in experiment [6] and in experiment [7] were 1.4, 0 and 0.4, respectively.

For `CCCCCCn1c2c(c(=O)c3cc(Cl)ccc31)C(=O)CC(c1ccc(C(F)(F)F)cc1)C2` (stereo not drawn), the “Delta mean survival time” value turned out to be 0.1 in experiment [5], 0.1 in experiment [6] and 0 in experiment [7].

For `O=C1CC(c2ccc(C3CCCCC3)cc2)Cc2c1c(=O)c1cc(Cl)ccc1n2O` (stereo not drawn), the “Delta mean survival time” value in [5] amounted to 4.1; in experiment [6], 0.9; in experiment [7] it was 1.3.

Turning to `O=C1CC(c2ccc(C(F)(F)F)cc2)Cc2nc3cc(Cl)ccc3c(O)c21` (stereo not drawn), the “Delta mean survival time” value in [5] is listed as 0.4; in experiment [6] it was -0.4; in [7], 0.2.

For `O=C1CC(c2ccc(C(F)(F)F)cc2)Cc2nc3ccc(C(F)(F)F)cc3c(O)c21` (stereo not drawn), the results for the “Delta mean survival time” value in [5], in [6] and in experiment [7] were -0.1, 0.1 and 0.1, respectively.

Take `CN(C)CCC/N=C1\CC(c2cccc(C(F)(F)F)c2)Cc2nc3ccc(Cl)cc3c(O)c21` (stereo not drawn): the “No. of cured mice” value in experiment [1] was found to be 5; in experiment [2], 5; in experiment [9], 1; in [8] it was 5. Moreover, the “Delta mean survival time” value in [4] was determined as 14.6; in experiment [6], 6.6.

For the compound `CCN(CC)CCC/N=C1\CC(c2cc(OC)c(OC)c(OC)c2)Cc2c1c(=O)c1cc(Cl)ccc1n2O` (stereo not drawn), the “Delta mean survival time” value in experiment [5] turned out to be 6.1; in [6], 0.4; in experiment [7], 0.7.

Take `O=c1c2c(n(O)c3ccc(Cl)cc13)CC(c1cccc(C(F)(F)F)c1)C/C2=N\CCCN1CCCC1` (stereo not drawn): the “No. of cured mice” value is recorded as 3 in [1], 4 in experiment [2] and 5 in [8]. Also, the “Delta mean survival time” value was 6 in [4], 25.6 in experiment [5], 6.2 in [6] and 9.6 in experiment [7].

The values are drawn from ChEMBL document CHEMBL1126276, “Synthesis and antimalarial properties of 1-imino derivatives of 7-chloro-3-substituted-3,4-dihydro-1,9(2H,10H)-acridinediones and related structures” (J Med Chem, 1992).
